For data set [1], the target named is Oligo-1,6-glucosidase IMA1 (Saccharomyces cerevisiae S288c, UniProt P53051). The data set is described as follows: Inhibition of yeast alpha-glucosidase.
Data set [2] can be described thus: Cytotoxicity against human wild type fibroblasts at up to 300 uM after 24 hrs by MTT assay. It counts as cell-based. As to conditions: fibroblast.
Data set [3] addresses T1, Lysosomal acid glucosylceramidase (Homo sapiens) (UniProt P04062).
T1 sequence (whole entry): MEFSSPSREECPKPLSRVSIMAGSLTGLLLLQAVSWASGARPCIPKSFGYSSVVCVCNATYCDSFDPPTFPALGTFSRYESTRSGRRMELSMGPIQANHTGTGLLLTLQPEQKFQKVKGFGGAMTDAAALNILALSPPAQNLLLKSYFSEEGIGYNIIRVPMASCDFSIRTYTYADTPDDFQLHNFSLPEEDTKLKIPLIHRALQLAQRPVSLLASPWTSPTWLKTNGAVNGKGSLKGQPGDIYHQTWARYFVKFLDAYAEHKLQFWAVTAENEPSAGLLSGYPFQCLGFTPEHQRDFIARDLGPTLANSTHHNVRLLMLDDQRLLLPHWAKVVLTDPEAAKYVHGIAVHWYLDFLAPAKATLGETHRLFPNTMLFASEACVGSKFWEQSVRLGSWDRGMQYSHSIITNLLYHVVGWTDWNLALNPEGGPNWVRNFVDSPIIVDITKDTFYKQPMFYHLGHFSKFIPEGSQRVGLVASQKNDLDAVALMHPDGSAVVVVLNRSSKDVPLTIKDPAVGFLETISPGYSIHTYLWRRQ
The data set is described as follows: Inhibition of glucocerebrosidase in human intact fibroblasts at 50 uM after 24 hrs by fluorometric analysis. In outline:
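Fibroblasts grown in MEM with 15% inactivated FCS, 37 °C, 5% CO2, passages 14–30. Plated in DMEM with aminocyclitol (50 μM final, from DMSO) for 24 h, washed with PBS. GCase assayed with 1 h incubation at 37 °C, stopped with 100 mM glycine-NaOH pH 10.6, fluorescence 355/460 nm. Untreated and treated cells in quadruplicate.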

Data set [4] has as its target T2, Lysosomal acid glucosylceramidase (Homo sapiens, UniProt P04062).
T2 sequence (P04062 whole entry): T1 sequence (whole entry)
Briefly: Competitive inhibition of recombinant glucocerebrosidase.

The target in data set [5] is T2, Lysosomal acid glucosylceramidase. The data set is described as follows: Inhibition of recombinant glucocerebrosidase in McIlvaine buffer at pH 5.2 after 10 mins by fluorometric analysis. In outline:
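Imiglucerase in McIlvaine buffer pH 5.2 containing 0.2% (w/v) sodium taurocholate and 0.1% (v/v) Triton X-100. Enzyme pre-incubated 30 min at 37 °C with inhibitor. Then 4 mM 4-methylumbelliferyl β-D-glucopyranoside (substrate solution), 10 min at 37 °C. Stop with 100 mM glycine/NaOH pH 10.6, fluorescence ex 355/em 460 nm. IC50 from % activity vs log[I], at least five concentrations.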

A further data set concerns the target Alpha-galactosidase (Coffea arabica, UniProt Q42656). Briefly: Inhibition of alpha-galactosidase from coffee beans.
Another data set has as its target T3, Beta-galactosidase (Bos taurus, UniProt Q58D55).
T3 sequence (Q58D55 whole entry): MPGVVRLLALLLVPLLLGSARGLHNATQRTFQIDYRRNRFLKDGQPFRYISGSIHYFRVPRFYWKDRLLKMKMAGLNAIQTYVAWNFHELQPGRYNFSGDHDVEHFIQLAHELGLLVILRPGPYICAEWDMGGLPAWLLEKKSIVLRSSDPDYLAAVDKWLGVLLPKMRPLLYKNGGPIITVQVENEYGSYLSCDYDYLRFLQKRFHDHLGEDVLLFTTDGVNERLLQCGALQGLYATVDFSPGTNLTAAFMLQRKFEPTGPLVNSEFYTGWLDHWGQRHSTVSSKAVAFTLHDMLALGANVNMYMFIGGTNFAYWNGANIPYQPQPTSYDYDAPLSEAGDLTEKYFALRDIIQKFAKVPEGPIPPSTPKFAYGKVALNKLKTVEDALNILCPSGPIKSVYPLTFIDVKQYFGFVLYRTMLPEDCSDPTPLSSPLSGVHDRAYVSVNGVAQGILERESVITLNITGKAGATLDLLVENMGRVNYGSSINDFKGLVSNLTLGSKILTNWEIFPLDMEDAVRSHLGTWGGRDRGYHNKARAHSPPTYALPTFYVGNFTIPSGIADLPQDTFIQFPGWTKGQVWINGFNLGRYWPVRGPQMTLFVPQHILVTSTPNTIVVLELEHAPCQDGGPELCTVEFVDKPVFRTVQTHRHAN
The data set is described as follows: Inhibition of bovine liver beta-galactosidase.

Data set [6] deals with Probable alpha-glucosidase Os06g0675700 (Oryza sativa Japonica Group, UniProt Q653V7). The data set is described as follows: Inhibition of rice alpha-glucosidase.
Chain of Probable alpha-glucosidase Os06g0675700 (Q653V7 whole entry): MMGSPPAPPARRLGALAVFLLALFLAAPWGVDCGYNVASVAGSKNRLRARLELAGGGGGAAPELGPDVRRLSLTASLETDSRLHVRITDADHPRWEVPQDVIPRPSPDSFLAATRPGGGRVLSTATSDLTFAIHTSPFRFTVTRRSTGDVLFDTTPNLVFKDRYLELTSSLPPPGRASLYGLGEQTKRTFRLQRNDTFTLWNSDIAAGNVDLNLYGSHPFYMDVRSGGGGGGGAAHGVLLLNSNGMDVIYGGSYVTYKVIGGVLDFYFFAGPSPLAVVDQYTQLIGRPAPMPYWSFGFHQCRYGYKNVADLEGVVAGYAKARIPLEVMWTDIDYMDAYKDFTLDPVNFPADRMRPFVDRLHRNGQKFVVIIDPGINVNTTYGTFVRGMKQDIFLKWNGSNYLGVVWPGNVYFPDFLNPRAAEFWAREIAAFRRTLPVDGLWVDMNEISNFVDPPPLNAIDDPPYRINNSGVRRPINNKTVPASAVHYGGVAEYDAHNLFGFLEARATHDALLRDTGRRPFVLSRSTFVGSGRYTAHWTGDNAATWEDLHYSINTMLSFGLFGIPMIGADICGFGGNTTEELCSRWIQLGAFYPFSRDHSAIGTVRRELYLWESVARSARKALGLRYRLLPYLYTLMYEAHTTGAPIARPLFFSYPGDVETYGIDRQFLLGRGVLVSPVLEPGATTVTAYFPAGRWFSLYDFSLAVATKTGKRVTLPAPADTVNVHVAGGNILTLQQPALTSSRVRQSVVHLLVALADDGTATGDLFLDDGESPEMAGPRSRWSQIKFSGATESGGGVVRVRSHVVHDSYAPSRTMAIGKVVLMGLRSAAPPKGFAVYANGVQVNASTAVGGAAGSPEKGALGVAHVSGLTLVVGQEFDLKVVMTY
For data set [7], the target named is T2, Lysosomal acid glucosylceramidase. Briefly: Inhibition of recombinant glucocerebrosidase in McIlvaine buffer at pH 7.4 after 10 mins by fluorometric analysis.
Data set [8] addresses T1, Lysosomal acid glucosylceramidase (Homo sapiens). The data set is described as follows: Enzyme stabilization ratio of recombinant glucocerebrosidase activity at 48 degC to at 37 degC at 100 uM after 60 mins.
Data set [9] has the same target. The data set is described as follows: Thermal stabilization of recombinant glucocerebrosidase assessed as enzyme activity at 150 uM at 48 degC after 60 mins. An outline of the steps:
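GCase (2 mg/mL) heated at 48 °C, pH 7.4, with water (control) or compound at 10–150 μM final, for 20, 40 or 60 min. Then acetate-phosphate pH 5.0 and 4 mM 4-methylumbelliferyl β-D-glucoside in McIlvaine pH 5.2 added, 10 min at 37 °C. Stopped with glycine pH 10.6, 4-methylumbelliferone measured. Activity relative to identical assay at 37 °C. SR = relative activity with vs without inhibitor.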

The target in data set [10] is T4, Ceramide glucosyltransferase (Homo sapiens) (UniProt Q16739).
T4 sequence (whole entry): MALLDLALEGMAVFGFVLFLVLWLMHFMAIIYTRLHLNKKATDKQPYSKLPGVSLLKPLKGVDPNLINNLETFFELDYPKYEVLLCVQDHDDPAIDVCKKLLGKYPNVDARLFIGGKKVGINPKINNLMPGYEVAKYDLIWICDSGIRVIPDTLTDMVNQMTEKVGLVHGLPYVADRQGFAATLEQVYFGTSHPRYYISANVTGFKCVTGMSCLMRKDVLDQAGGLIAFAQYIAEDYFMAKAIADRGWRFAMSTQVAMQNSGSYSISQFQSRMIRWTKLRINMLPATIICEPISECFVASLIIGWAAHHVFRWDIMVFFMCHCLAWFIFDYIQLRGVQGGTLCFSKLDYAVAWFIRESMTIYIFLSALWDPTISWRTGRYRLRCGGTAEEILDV
The data set is described as follows: Inhibition of glucosylceramide synthase in human A549 cells at 250 uM after 35 mins by fluorometric analysis. It counts as cell-based.

Active and inactive are the calls of the source. The calls are words filed in the database; no cut-off is given here.

For orientation: IC50 means the point on the concentration scale where inhibition reaches its midpoint. As usually defined, the inhibition is the percentage by which the read-out fell short of the control. What is called Ki is a measure of affinity in units of concentration, obtained from inhibition or displacement.

Chain of Oligo-1,6-glucosidase IMA1 (P53051 whole entry): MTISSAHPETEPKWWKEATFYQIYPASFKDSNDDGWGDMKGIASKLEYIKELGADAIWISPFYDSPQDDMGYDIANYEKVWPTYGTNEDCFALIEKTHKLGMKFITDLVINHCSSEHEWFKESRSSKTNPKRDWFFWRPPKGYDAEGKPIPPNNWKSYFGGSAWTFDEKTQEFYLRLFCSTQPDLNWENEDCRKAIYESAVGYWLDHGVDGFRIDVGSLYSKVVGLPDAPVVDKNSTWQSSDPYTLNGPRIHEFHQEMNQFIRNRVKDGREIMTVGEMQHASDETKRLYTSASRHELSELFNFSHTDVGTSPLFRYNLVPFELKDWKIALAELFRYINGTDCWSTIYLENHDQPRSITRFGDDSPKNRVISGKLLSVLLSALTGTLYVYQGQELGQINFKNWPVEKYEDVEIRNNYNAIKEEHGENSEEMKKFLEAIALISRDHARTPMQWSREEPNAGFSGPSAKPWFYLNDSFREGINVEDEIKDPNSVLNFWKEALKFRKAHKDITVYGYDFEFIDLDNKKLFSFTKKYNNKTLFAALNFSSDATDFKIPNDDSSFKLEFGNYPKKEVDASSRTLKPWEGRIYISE
Chain of Alpha-galactosidase (Q42656 whole entry): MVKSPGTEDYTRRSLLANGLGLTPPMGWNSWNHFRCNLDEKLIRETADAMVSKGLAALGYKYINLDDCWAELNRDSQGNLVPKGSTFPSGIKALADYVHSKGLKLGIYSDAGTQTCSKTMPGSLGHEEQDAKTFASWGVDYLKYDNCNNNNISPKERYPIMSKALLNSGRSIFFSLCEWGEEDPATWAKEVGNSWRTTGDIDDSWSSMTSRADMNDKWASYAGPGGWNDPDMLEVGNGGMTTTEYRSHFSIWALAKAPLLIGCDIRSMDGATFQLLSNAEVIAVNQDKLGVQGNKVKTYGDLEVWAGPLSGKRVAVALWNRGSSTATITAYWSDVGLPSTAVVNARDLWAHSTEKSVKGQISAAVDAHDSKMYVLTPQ

`O[C@@H]1[C@@H](O)[C@H](O)[C@@H](NCc2cn(CC34CC5CC(CC(C5)C3)C4)nn2)[C@H](O)[C@H]1O`: the concentration for half-maximal inhibition (IC50) in data set [1] was above 100 µM; in data set [5], 2.2 µM; against Alpha-galactosidase, above 100 µM; on Beta-galactosidase, above 100 µM; in data set [6], above 100 µM; in [7], 1.9 µM. In addition, the Activity result in data set [2] is on record as “Non-toxic”. Further, the inhibition came to 63% in [3] and 32% in data set [10]. Besides, the Ki in data set [4] was found to be 1.05 µM. Moreover, in data set [8], the Ratio came to 0.7. Also, in [9], the outcome was inactive.
For the compound `O[C@@H]1[C@@H](O)[C@H](O)[C@@H](NCc2cn(CCC(c3ccccc3)c3ccccc3)nn2)[C@H](O)[C@H]1O`, the IC50 is above 100 µM in data set [1]; 1.5 µM in [5]; above 100 µM on Alpha-galactosidase; above 100 µM on Beta-galactosidase; above 100 µM in data set [6]; 1.8 µM in [7]. Also, in [2], the Activity entry was “Non-toxic”. The figures for the inhibition in data set [3] and in [10] were 73% and 18%, respectively. For the same compound, in data set [4], the Ki was 0.77 µM. In data set [8], the Ratio stood at 0.5. Also, in [9], the result was inactive.

The values above are taken from ChEMBL document CHEMBL1764970, “New glucocerebrosidase inhibitors by exploration of chemical diversity of N-substituted aminocyclitols using click chemistry and in situ screening” (J Med Chem, 2011).
